# Laboratory results from ChEMBL document CHEMBL1135766, “Synthesis of conformationally constrained analogues of linezolid: structure-activity relationship (SAR) studies on selected novel tricyclic oxazolidinones” (2002).
# Columns and labels:
# [1] = tested on: Enterococcus faecalis; test: In vitro antibacterial activity against Enterococcus faecalis ATCC 29212 (E. f. 034) vancomycin sensitive; format: functional
# In short: (§1)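 Broth microdilution MIC per NCCLS guidelines in Mueller Hinton medium. Doubling dilutions from 256 to 1 μg/mL, inoculum (1–5) × 10⁵ CFU/mL, incubated overnight in ambient air at 35 °C. MIC is the lowest concentration giving complete growth inhibition. Linezolid and vancomycin served as controls.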
# [2] = tested on: Enterococcus faecium; test: In vitro antibacterial activity against Enterococcus faecium ATCC 12202 (E.fm 154) vancomycin resistant; format: functional, enterococcus fecium; in short: as §1
# [3] = tested on: Staphylococcus aureus; test: In vitro antibacterial activity against methicillin resistant Staphylococcus aureus ATCC 33591 (S. a. 019); format: functional; in short: as §1
# [4] = tested on: Staphylococcus aureus; test: In vitro antibacterial activity against Staphylococcus aureus ATCC 29213 (S. a. 035); format: functional
# In short: (§2)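 Broth microdilution per NCCLS guidelines in Mueller Hinton medium. Doubling dilutions 256–1 μg/mL; inoculum (1–5) × 10⁵ CFU/mL; plates incubated overnight at 35 °C in ambient air. MIC read as the lowest concentration giving complete growth inhibition. Linezolid and vancomycin served as controls.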
# [5] = tested on: Enterococcus faecalis; test: In vitro antibacterial activity against Enterococcus faecalis ATCC 29212 (E. f. 153) vancomycin sensitive; format: functional; in short: as §2
# [6] = tested on: Staphylococcus aureus; test: In vitro antibacterial activity against Staphylococcus aureus ATCC 49951 (S. a. 213); format: functional; in short: as §1
# [7] = tested on: Enterococcus faecalis; test: In vitro antibacterial activity against Enterococcus faecalis NCTC 12201 (E. f. 153) vancomycin resistant; format: functional; in short: as §1
# [8] = tested on: Mus musculus; test: In vivo antibacterial activity in a murine systemic infection model; format: functional
# In short: (§3)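 Female Swiss Albino mice (22–25 g, n = 6) were infected intraperitoneally with 0.5 mL S. aureus ATCC 29213. The inoculum was grown 2–3 h at 35 °C in BHI broth and adjusted to 100 × LD50 in 5% hog gastric mucin. Compound was suspended in 0.25% carboxymethyl cellulose and given orally 1 and 6 h post-infection; controls received saline. Cumulative mortality was scored over 48 h, and ED50 was derived by linear regression.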
# [9] = tested on: Mus musculus; test: In vivo antibacterial activity in a murine systemic infection model (95%confidence limits); format: functional; in short: as §3
SMILES,MIC [1] [µg/mL],MIC [2] [µg/mL],MIC [3] [µg/mL],MIC [4] [µg/mL],MIC [5] [µg/mL],MIC [6] [µg/mL],MIC [7] [µg/mL],ED50 [8] [mg/kg],ED50 [9] [mg/kg]
O=C(CCl)NC[C@H]1CN(c2cc(F)c3c(c2)OC[C@@H]2CCCN32)C(=O)O1,2,2,1,1,2,,,,
C/N=C(\S)NC[C@H]1CN(c2cc(F)c3c(c2)OC[C@@H]2CCCN32)C(=O)O1,2,4,2,4,,4,4,,
C=CC(=O)NC[C@H]1CN(c2cc(F)c3c(c2)OC[C@@H]2CCCN32)C(=O)O1,4,4,4,4,,4,4,30,
O=CNC[C@H]1CN(c2ccc3c(c2)OC[C@@H]2CCCN32)C(=O)O1,16,16,4,8,,,16,,
CC(=O)NC[C@H]1CN(c2ccc3c(c2)OC[C@@H]2CCCN32)C(=O)O1,16,16,4,8,,4,16,,
CC(C)C(=O)NC[C@H]1CN(c2cc(F)c3c(c2)OC[C@@H]2CCCN32)C(=O)O1,16,16,8,8,,8,16,,
CCC(=O)NC[C@H]1CN(c2cc(F)c3c(c2)OC[C@@H]2CCCN32)C(=O)O1,4,8,2,4,,4,8,16,
CCCCC(=O)NC[C@H]1CN(c2cc(F)c3c(c2)OC[C@@H]2CCCN32)C(=O)O1,16,32,8,16,,16,16,,
CCOC(=O)NC[C@H]1CN(c2cc(F)c3c(c2)OC[C@@H]2CCCN32)C(=O)O1,8,8,8,8,,8,8,,
CC/C(S)=N\C[C@H]1CN(c2cc(F)c3c(c2)OC[C@@H]2CCCN32)C(=O)O1,0.5,0.5,0.5,1,,0.5,0.5,30,
COC(=O)NC[C@H]1CN(c2cc(F)c3c(c2)OC[C@@H]2CCCN32)C(=O)O1,2,2,2,2,,2,2,3.3,
CCCCO/C(S)=N\C[C@H]1CN(c2cc(F)c3c(c2)OC[C@@H]2CCCN32)C(=O)O1,> 32,> 32,> 32,> 32,> 32,> 32,,,
O=C1O[C@@H](C/N=C(/S)N2CCOCC2)CN1c1cc(F)c2c(c1)OC[C@@H]1CCCN21,16,16,16,16,,16,16,,
CCO/C(S)=N\C[C@H]1CN(c2cc(F)c3c(c2)OC[C@@H]2CCCN32)C(=O)O1,2,2,1,2,2,2,,,
CCCCCC(=O)NC[C@H]1CN(c2cc(F)c3c(c2)OC[C@@H]2CCCN32)C(=O)O1,32,32,16,32,,32,32,,
CO/C(S)=N\C[C@H]1CN(c2cc(F)c3c(c2)OC[C@@H]2CCCN32)C(=O)O1,0.5,0.5,0.5,1,0.5,1,,,4.85
N=C(S)NC[C@H]1CN(c2cc(F)c3c(c2)OC[C@@H]2CCCN32)C(=O)O1,1,1,0.5,0.5,,0.5,1,,
CCCC(=O)NC[C@H]1CN(c2cc(F)c3c(c2)OC[C@@H]2CCCN32)C(=O)O1,4,4,4,4,,4,4,,
CCCC/C(S)=N\C[C@H]1CN(c2cc(F)c3c(c2)OC[C@@H]2CCCN32)C(=O)O1,2,2,2,4,,2,2,,

SMILES,MIC [1] [µg/mL],MIC [2] [µg/mL],MIC [3] [µg/mL],MIC [4] [µg/mL],MIC [5] [µg/mL],MIC [6] [µg/mL],MIC [7] [µg/mL],ED50 [8] [mg/kg],ED50 [9] [mg/kg]
O=CNC[C@H]1CN(c2cc(F)c3c(c2)OC[C@@H]2CCCN32)C(=O)O1,4,8,4,8,,4,4,,
C=CC(=O)NC[C@H]1CN(c2ccc3c(c2)OC[C@@H]2CCCN32)C(=O)O1,8,8,4,8,,,8,,
CC(C)C(=O)NC[C@H]1CN(c2ccc3c(c2)OC[C@@H]2CCCN32)C(=O)O1,32,32,8,16,,,32,,
O=C(NC[C@H]1CN(c2ccc3c(c2)OC[C@@H]2CCCN32)C(=O)O1)C(F)F,4,4,2,4,4,,,,
O=C1O[C@@H](C/N=C/S)CN1c1cc(F)c2c(c1)OC[C@@H]1CCCN21,1,2,1,1,,1,1,9.07,
CC(C)O/C(S)=N\C[C@H]1CN(c2cc(F)c3c(c2)OC[C@@H]2CCCN32)C(=O)O1,8,8,8,8,8,8,,,
C/C(S)=N\C[C@H]1CN(c2cc(F)c3c(c2)OC[C@@H]2CCCN32)C(=O)O1,1,1,0.5,0.5,,0.5,1,30,
CCC/C(S)=N\C[C@H]1CN(c2cc(F)c3c(c2)OC[C@@H]2CCCN32)C(=O)O1,1,1,1,2,,2,1,30,
O=C1O[C@@H](C/N=C(/S)N2CCSCC2)CN1c1cc(F)c2c(c1)OC[C@@H]1CCCN21,16,16,16,16,,16,16,,
CS/C(S)=N\C[C@H]1CN(c2cc(F)c3c(c2)OC[C@@H]2CCCN32)C(=O)O1,1,,1,2,1,1,1,,30
O=C(CC(F)(F)F)NC[C@H]1CN(c2cc(F)c3c(c2)OC[C@@H]2CCCN32)C(=O)O1,4,4,4,8,,8,4,,
O=C(CCl)NC[C@H]1CN(c2ccc3c(c2)OC[C@@H]2CCCN32)C(=O)O1,4,8,2,4,4,,,,
O=C(NC[C@H]1CN(c2ccc3c(c2)OC[C@@H]2CCCN32)C(=O)O1)C(Cl)Cl,8,8,4,4,8,,,,
O=C1O[C@@H](C/N=C(/S)N2CCCC2)CN1c1cc(F)c2c(c1)OC[C@@H]1CCCN21,32,32,32,32,,32,32,,
CC(=O)NC[C@H]1CN(c2cc(F)c3c(c2)OC[C@@H]2CCCN32)C(=O)O1,2,4,1,2,,2,2,8.6,
CCCCCCC(=O)NC[C@H]1CN(c2cc(F)c3c(c2)OC[C@@H]2CCCN32)C(=O)O1,32,32,32,32,,32,32,,
CC(=O)NC[C@H]1CN(c2ccc(N3CCOCC3)c(F)c2)C(=O)O1 [LINEZOLID],,2,1,,,,,3.91,
CN[C@H](CC(C)C)C(=O)N[C@H]1C(=O)N[C@@H](CC(N)=O)C(=O)N[C@H]2C(=O)N[C@H]3C(=O)N[C@H](C(=O)N[C@H](C(=O)O)c4cc(O)cc(O)c4-c4cc3ccc4O)[C@H](O)c3ccc(c(Cl)c3)Oc3cc2cc(c3O[C@@H]2O[C@H](CO)[C@@H](O)[C@H](O)[C@H]2O[C@H]2C[C@](C)(N)[C@H](O)[C@H](C)O2)Oc2ccc(cc2Cl)[C@H]1O [VANCOMYCIN],2,> 32,,,2,,,,3.93
